In ChEMBL document CHEMBL3808334, “Synthesis and in vitro evaluation of novel triazine analogues as anticancer agents and their interaction studies with bovine serum albumin” (Eur J Med Chem, 2016):

How the values were obtained:
Assay type in all cases: functional
[1] = tested on: NCI-H226; assay: Growth inhibition of human NCI-H226 cells assessed as cell growth at 10^-4 M incubated for 48 hrs by sulforhodamine B assay; details: NCI-H226, 48 h, read-out: Activity
[2] = tested on: U-251; assay: Growth inhibition of human U251 cells assessed as cell growth at 10^-7 M incubated for 48 hrs by sulforhodamine B assay; details: U-251, 48 h, read-out: Activity
[3] = Growth inhibition of human RPMI8226 cells assessed as cell growth at 10^-7 M incubated for 48 hrs by sulforhodamine B assay; details: RPMI-8226, 48 h, read-out: Activity
[4] = Growth inhibition of human BT549 cells assessed as cell growth at 10^-4 M incubated for 48 hrs by sulforhodamine B assay; details: BT-549, 48 h, read-out: Activity
In short: (§1)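 Five-dose assay: five concentrations from 10-fold or ½-log serial dilutions. Cells are plated at 5,000–40,000 per well according to doubling time, grown 24 h, then exposed 48 h at 37 °C, 5% CO₂. Fixed with cold 50% TCA (final addition) for 60 min at 4 °C and stained with 0.4% SRB in 1% acetic acid. Bound dye is solubilized in 10 mM Tris base and read at 515 nm. GI₅₀ is where [(Ti−Tz)/(C−Tz)]×100 = 50, with a time-zero plate as Tz.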

[5] = tested on: K562; assay: Growth inhibition of human K562 cells incubated for 48 hrs by sulforhodamine B assay; details: K562, 48 h
In short: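 Cells were plated at 5,000–40,000 per well according to doubling time and preincubated 24 h at 37 °C in 5% CO2; time-zero plates were then TCA-fixed. Five concentrations (10-fold or ½-log dilutions, DMSO stock) were incubated 48 h. Cells were TCA-fixed, stained with 0.4% SRB and read at 515 nm. GI50 was taken where [(Ti−Tz)/(C−Tz)]×100 = 50.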

[6] = tested on: KM12; assay: Growth inhibition of human KM12 cells assessed as cell growth at 10^-7 M incubated for 48 hrs by sulforhodamine B assay; details: KM12, 48 h, read-out: Activity
[7] = tested on: SK-MEL-28; assay: Growth inhibition of human SK-MEL-28 cells assessed as cell growth at 10^-5 M incubated for 48 hrs by sulforhodamine B assay; details: SK-MEL-28, 48 h, read-out: Activity
[8] = tested on: A498; assay: Growth inhibition of human A498 cells assessed as cell growth at 10^-7 M incubated for 48 hrs by sulforhodamine B assay; details: A498, 48 h, read-out: Activity; in short: as §1
[9] = Growth inhibition of human OVCAR8 cells assessed as cell growth at 10^-5 M incubated for 48 hrs by sulforhodamine B assay; details: OVCAR-8, 48 h, read-out: Activity
[10] = tested on: A549; assay: Growth inhibition of human A549/ATCC cells assessed as cell growth at 10^-7 M incubated for 48 hrs by sulforhodamine B assay; details: A549, 48 h, read-out: Activity; in short: as §1
[11] = Growth inhibition of human Caki1 cells incubated for 48 hrs by sulforhodamine B assay; details: CAKI-1, 48 h; for CC50: read-out: pLC50 (the source's name) (converted)
In short: (§2)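 Cells seeded at 5,000–40,000/well according to doubling time and preincubated 24 h at 37 °C, 5% CO2. Time-zero plates were TCA-fixed. DMSO concentrate was diluted in medium with 50 µg/ml gentamicin to give five concentrations (10-fold or ½ log steps), then exposed 48 h. Cells were TCA-fixed, stained with 0.4% SRB and read at 515 nm. Percent growth was taken against time-zero and control; GI50, TGI and LC50 derived.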

[12] = Growth inhibition of human ovarian cancer cells incubated for 48 hrs by sulforhodamine B assay; details: Cancer cell lines; for CC50: read-out: LC50 (the source's name)
[13] = tested on: NCI-H226; assay: Growth inhibition of human NCI-H226 cells assessed as cell growth at 10^-6 M incubated for 48 hrs by sulforhodamine B assay; details: NCI-H226, 48 h, read-out: Activity
[14] = tested on: NCI-H322M; assay: Growth inhibition of human NCI-H322M cells assessed as cell growth at 10^-7 M incubated for 48 hrs by sulforhodamine B assay; details: read-out: Activity
[15] = tested on: MDA-MB-468; assay: Growth inhibition of human MDA-MB-468 cells assessed as cell growth at 10^-8 M incubated for 48 hrs by sulforhodamine B assay; details: MDA-MB-468, 48 h, read-out: Activity
[16] = Growth inhibition of human HL-60(TB) cells assessed as cell growth at 10^-7 M incubated for 48 hrs by sulforhodamine B assay; details: HL-60, 48 h, read-out: Activity
In short: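 Cells plated at 5,000–40,000/well according to doubling time and preincubated 24 h at 37 °C, 5% CO₂, with time-zero plates TCA-fixed. Drugs were kept as DMSO concentrates at 400× the top concentration and diluted in medium with 50 µg/ml gentamicin. Five 10-fold or ½-log dilutions were run for 48 h, followed by SRB staining and A515. Percent growth = (Ti−Tz)/(C−Tz)×100, or (Ti−Tz)/Tz×100 when Ti<Tz.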

[17] = Growth inhibition of human HOP92 cells assessed as cell growth at 10^-8 M incubated for 48 hrs by sulforhodamine B assay; details: HOP-92, 48 h, read-out: Activity
[18] = tested on: NCI-H460; assay: Growth inhibition of human NCI-H460 cells assessed as cell growth at 10^-7 M incubated for 48 hrs by sulforhodamine B assay; details: NCI-H460, 48 h, read-out: Activity
[19] = tested on: SK-MEL-2; assay: Growth inhibition of human SK-MEL-2 cells assessed as cell growth at 10 uM incubated for 48 hrs by sulforhodamine B assay; details: SK-MEL-2, 48 h, read-out: Activity
[20] = tested on: NCI-H522; assay: Growth inhibition of human NCI-H522 cells assessed as cell growth at 10^-7 M incubated for 48 hrs by sulforhodamine B assay; details: NCI-H522, 48 h, read-out: Activity
[21] = tested on: SK-MEL-28; assay: Growth inhibition of human SK-MEL-28 cells assessed as cell growth at 10^-6 M incubated for 48 hrs by sulforhodamine B assay; details: SK-MEL-28, 48 h, read-out: Activity
[22] = Growth inhibition of human HCT15 cells incubated for 48 hrs by sulforhodamine B assay; details: HCT-15, 48 h; in short: as §2
[23] = tested on: SK-MEL-28; assay: Growth inhibition of human SK-MEL-28 cells assessed as cell growth at 10 uM incubated for 48 hrs by sulforhodamine B assay; details: SK-MEL-28, 48 h, read-out: Activity
[24] = tested on: SN12C; assay: Growth inhibition of human SN12C cells assessed as cell growth at 10^-5 M incubated for 48 hrs by sulforhodamine B assay; details: read-out: Activity
[25] = Growth inhibition of human non-small cell lung cancer cells incubated for 48 hrs by sulforhodamine B assay; details: Cancer cell lines; for CC50: read-out: LC50 (the source's name)
[26] = tested on: SK-MEL-2; assay: Growth inhibition of human SK-MEL-2 cells assessed as cell growth at 10^-5 M incubated for 48 hrs by sulforhodamine B assay; details: SK-MEL-2, 48 h, read-out: Activity
[27] = read-out: LC50 (the source's name)
[28] = read-out: pLC50 (the source's name) (converted)

## Fc1ccc(-c2nc(Nc3ccc(-c4nc5ccccc5[nH]4)cc3)nc(N3CCOCC3)n2)cc1
[1]
  growth at 100 µM: -50%
[2]
  growth at 0.1 µM: 102%
[3]
  growth at 0.1 µM: 99%
[4]
  growth at 100 µM: -28%
[5]; read-out: GI50
  GI50: 2450 nM
[5]; [27]
  CC50: > 100000 nM
[5]; read-out: pGI50 (converted)
  GI50: 2450 nM
[5]; [28]
  CC50: > 100000 nM
[6]
  growth at 0.1 µM: 98%
[7]
  growth at 10 µM: -49%
[8]
  growth at 0.1 µM: 83%
[9]
  growth at 10 µM: 2%
[10]
  growth at 0.1 µM: 100%
[11]
  LC50: > 100000 nM
  CC50: > 100000 nM
[11]; read-out: GI50
  GI50: 1980 nM
[11]; read-out: TGI
  TGI: 5020 nM
[11]; read-out: pGI50 (converted)
  GI50: 2000 nM
[11]; read-out: pTGI (converted)
  TGI: 5010 nM
[12]
  GI50: 2740 nM
  TGI: 11500 nM
  CC50: > 100000 nM
[13]
  growth at 1 µM: 113%
[14]
  growth at 0.1 µM: 102%
[15]
  growth at 0.01 µM: 97%
[16]
  growth at 0.1 µM: 79%
[17]
  growth at 0.01 µM: 96%
[18]
  growth at 0.1 µM: 103%
[19]
  growth at 10 µM: -19.2%
[20]
  growth at 0.1 µM: 97%
[21]
  growth at 1 µM: 84%
[22]; read-out: GI50
  GI50: 1670 nM
[22]; [27]
  CC50: > 100000 nM
[22]; read-out: TGI
  TGI: 4780 nM
[22]; read-out: pGI50 (converted)
  GI50: 1660 nM
[22]; [28]
  CC50: > 100000 nM
[22]; read-out: pTGI (converted)
  TGI: 4790 nM
[23]
  growth at 10 µM: -34%
[24]
  growth at 10 µM: 12%
[25]
  GI50: 2680 nM
  TGI: 6650 nM
  CC50: 7760 nM
[26]
  growth at 10 µM: -35%

## Clc1ccc(-c2nc(Nc3ccc(-c4nc5ccccc5[nH]4)cc3)nc(N3CCOCC3)n2)cc1
[1]
  growth at 100 µM: -25%
[2]
  growth at 0.1 µM: 103%
[3]
  growth at 0.1 µM: 99%
[4]
  growth at 100 µM: -13%
[5]; read-out: GI50
  GI50: 186 nM
[5]; read-out: TGI
  TGI: 391 nM
[5]; read-out: pGI50 (converted)
  GI50: 186 nM
[5]; read-out: pTGI (converted)
  TGI: 389 nM
[6]
  growth at 0.1 µM: 97%
[7]
  growth at 10 µM: -81%
[8]
  growth at 0.1 µM: 82%
[9]
  growth at 10 µM: -79%
[10]
  growth at 0.1 µM: 99%
[11]
  LC50: 5230 nM
  CC50: 5250 nM
[11]; read-out: GI50
  GI50: 1410 nM
[11]; read-out: TGI
  TGI: 2720 nM
[11]; read-out: pGI50 (converted)
  GI50: 1410 nM
[11]; read-out: pTGI (converted)
  TGI: 2690 nM
[12]
  GI50: 920 nM
  TGI: 2300 nM
  CC50: 5200 nM
[13]
  growth at 1 µM: 100%
[14]
  growth at 0.1 µM: 94%
[15]
  growth at 0.01 µM: 99%
[16]
  growth at 0.1 µM: 90%
[17]
  growth at 0.01 µM: 90%
[18]
  growth at 0.1 µM: 100%
[19]
  growth at 10 µM: -71.3%
[20]
  growth at 0.1 µM: 95%
[21]
  growth at 1 µM: 84%
[22]; read-out: GI50
  GI50: 188 nM
[22]; read-out: TGI
  TGI: 412 nM
[22]; read-out: pGI50 (converted)
  GI50: 191 nM
[22]; read-out: pTGI (converted)
  TGI: 407 nM
[23]
  growth at 10 µM: -84.7%
[24]
  growth at 10 µM: -77%
[25]
  GI50: 1150 nM
  TGI: 2590 nM
  CC50: 5580 nM
[26]
  growth at 10 µM: -87%

## c1ccc2[nH]c(-c3ccc(Nc4nc(N5CCCCC5)nc(N5CCOCC5)n4)cc3)nc2c1
[1]
  growth at 100 µM: -36%
[2]
  growth at 0.1 µM: 97%
[3]
  growth at 0.1 µM: 95%
[4]
  growth at 100 µM: -50%
[5]; read-out: GI50
  GI50: 2840 nM
[5]; [27]
  CC50: > 100000 nM
[5]; read-out: pGI50 (converted)
  GI50: 2820 nM
[5]; [28]
  CC50: > 100000 nM
[6]
  growth at 0.1 µM: 103%
[7]
  growth at 10 µM: -57%
[8]
  growth at 0.1 µM: 81%
[9]
  growth at 10 µM: 9%
[10]
  growth at 0.1 µM: 96%
[11]; read-out: GI50
  GI50: 1810 nM
[11]; read-out: TGI
  TGI: 4080 nM
[11]; read-out: pGI50 (converted)
  GI50: 1820 nM
[11]; read-out: pTGI (converted)
  TGI: 4070 nM
[12]
  GI50: 3460 nM
  TGI: 22600 nM
  CC50: 26900 nM
[13]
  growth at 1 µM: 89%
[14]
  growth at 0.1 µM: 97%
[15]
  growth at 0.01 µM: 104%
[16]
  growth at 0.1 µM: 100%
[17]
  growth at 0.01 µM: 92%
[18]
  growth at 0.1 µM: 98%
[19]
  growth at 10 µM: -20.6%
[20]
  growth at 0.1 µM: 97%
[21]
  growth at 1 µM: 87%
[22]; read-out: GI50
  GI50: 1880 nM
[22]; [27]
  CC50: > 100000 nM
[22]; read-out: TGI
  TGI: 4380 nM
[22]; read-out: pGI50 (converted)
  GI50: 1860 nM
[22]; [28]
  CC50: > 100000 nM
[22]; read-out: pTGI (converted)
  TGI: 4370 nM
[23]
  growth at 10 µM: -30.2%
[24]
  growth at 10 µM: 32%
[25]
  GI50: 2850 nM
  TGI: 9660 nM
  CC50: 9540 nM
[26]
  growth at 10 µM: -38%
